This assay addresses T1, Heat shock factor protein 1 (Homo sapiens, UniProt Q00613).
T1 sequence (Q00613 whole entry): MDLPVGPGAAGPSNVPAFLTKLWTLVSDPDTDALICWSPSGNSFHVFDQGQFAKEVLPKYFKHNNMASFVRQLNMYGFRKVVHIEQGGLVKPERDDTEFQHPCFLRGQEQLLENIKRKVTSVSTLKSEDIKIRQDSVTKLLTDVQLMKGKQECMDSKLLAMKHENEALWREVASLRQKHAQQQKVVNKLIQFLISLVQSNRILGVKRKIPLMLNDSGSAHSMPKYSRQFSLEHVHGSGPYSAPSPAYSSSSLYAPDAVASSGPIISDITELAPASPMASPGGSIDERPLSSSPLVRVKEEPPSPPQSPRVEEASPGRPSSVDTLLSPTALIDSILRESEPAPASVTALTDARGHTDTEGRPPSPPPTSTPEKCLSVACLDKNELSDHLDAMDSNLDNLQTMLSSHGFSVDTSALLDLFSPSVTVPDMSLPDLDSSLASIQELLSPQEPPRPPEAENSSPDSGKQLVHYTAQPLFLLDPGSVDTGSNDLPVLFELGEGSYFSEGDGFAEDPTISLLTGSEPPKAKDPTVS
Nature of the assay: Transcriptional activation of HSF1 in heat shock stress-induced human HeLa cells assessed as granule formation treated 1 hr before heat shock challenge measured after 2 hrs by immunocytochemical staining. In a few lines:
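HeLa cells given compound 1 h, then heat shock at 41 °C for 2 h without recovery; HSF1 immunocytochemical staining, quantified by high-content imaging. Range 0.3–80 µM, twofold dilution, 200-fold overall.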
For orientation: EC50 means the concentration needed to bring the measured effect to its halfway point. `OC(CO/N=C(\Cl)c1nc2c(F)cccc2o1)CN1CCCCC1` (configuration not stated) [4-fluoro-N-(2-hydroxy-3-(piperidin-1-yl)propoxy)benzo[d]oxazole-2-carbimidoyl chloride]: the EC50 was 20.2 µM.

`CCS(=O)(=O)c1ccc2oc(/C(Cl)=N/OCC(O)CN3CCCCC3)nc2c1` (configuration not stated) [5-(ethylsulfonyl)-N-(2-hydroxy-3-(piperidin-1-yl)propoxy)benzo[d]oxazole-2-carbimidoyl chloride]: the EC50 is 42.9 µM. `OC(CO/N=C(\Cl)c1nc2cc(Cl)ccc2o1)CN1CCCCC1` (configuration not stated) [5-chloro-N-(2-hydroxy-3-(piperidin-1-yl)propoxy)benzo[d]oxazole-2-carbimidoyl chloride]: the EC50 is 20.9 µM.

As to `OC(CO/N=C(\Cl)c1nc2cc(F)ccc2o1)CN1CCCCC1` (configuration not stated) [5-fluoro-N-(2-hydroxy-3-(piperidin-1-yl)propoxy)benzo[d]oxazole-2-carbimidoyl chloride], the EC50 was found to be 51.3 µM. Regarding `CN(C)S(=O)(=O)c1ccc2nc(/C(Cl)=N/OCC(O)CN3CCCCC3)oc2c1` (configuration not stated) [6-(N,N-dimethylsulfamoyl)-N-(2-hydroxy-3-(piperidin-1-yl)propoxy)benzo[d]oxazole-2-carbimidoyl chloride], the EC50 came to 41.6 µM.

`OC(CO/N=C(\Cl)c1nc2ccc(Cl)cc2o1)CN1CCCCC1` (configuration not stated) [6-chloro-N-(2-hydroxy-3-(piperidin-1-yl)propoxy)benzo[d]oxazole-2-carbimidoyl chloride]: the 50% effective concentration (EC50) is 22.9 µM.

On to `OC(CO/N=C(\Cl)c1nc2ccc(F)cc2o1)CN1CCCCC1` (configuration not stated) [6-fluoro-N-(2-hydroxy-3-(piperidin-1-yl)propoxy)benzo[d]oxazole-2-carbimidoyl chloride], for which the EC50 turned out to be 29.4 µM.

With `OC(CO/N=C(\Cl)c1nc2cccc(F)c2o1)CN1CCCCC1` (configuration not stated) [7-fluoro-N-(2-hydroxy-3-(piperidin-1-yl)propoxy)benzo[d]oxazole-2-carbimidoyl chloride], the EC50 is 18.5 µM. The same measure for `CCCN(C[C@H](O)CO/N=C(\Cl)c1nc2ccccc2o1)C(C)C` [(S)-N-(2-hydroxy-3-(isopropyl(propyl)amino)propoxy)benzo[d]oxazole-2-carbimidoyl chloride]: 24.1 µM; for `CC(C)N(CCO)CC(O)CO/N=C(\Cl)c1nc2ccccc2o1` (configuration not stated) [N-(2-hydroxy-3-((2-hydroxyethyl)(isopropyl)amino)propoxy)benzo[d]oxazole-2-carbimidoyl chloride]: 28.7 µM; for `Cc1ccc2oc(/C(Cl)=N/OCC(O)CN3CCCCC3)nc2c1` (configuration not stated) [N-(2-hydroxy-3-(piperidin-1-yl)propoxy)-5-methylbenzo[d]oxazole-2-carbimidoyl chloride]: 41.6 µM. The same measure for `Cc1ccc2nc(/C(Cl)=N/OCC(O)CN3CCCCC3)oc2c1` (configuration not stated) [N-(2-hydroxy-3-(piperidin-1-yl)propoxy)-6-methylbenzo[d]oxazole-2-carbimidoyl chloride]: 31 µM; for `OC(CO/N=C(\Cl)c1nc2ccccc2o1)CN1CCCCC1` (configuration not stated) [N-(2-hydroxy-3-(piperidin-1-yl)propoxy)benzo[d]oxazole-2-carbimidoyl chloride]: 41.7 µM. In the case of `OC(CO/N=C(\Cl)c1nc2ccccc2s1)CN1CCCCC1` (configuration not stated) [N-(2-hydroxy-3-(piperidin-1-yl)propoxy)benzo[d]thiazole-2-carbimidoyl chloride], the EC50 stood at 52.6 µM. `OC(CO/N=C(\Cl)c1nc2c(ccc3ccccc32)o1)CN1CCCCC1` (configuration not stated) [N-(2-hydroxy-3-(piperidin-1-yl)propoxy)naphtho[1,2-d]oxazole-2-carbimidoyl chloride]: the EC50 stood at 12.1 µM. In the case of `OC(CO/N=C(\Cl)c1nc2ccccc2s1)CN1CCCC1` (configuration not stated) [N-(2-hydroxy-3-(pyrrolidin-1-yl)propoxy)benzo[d]thiazole-2-carbimidoyl chloride] it was 62.8 µM; in that of `CC1CCCC(C)N1CC(O)CO/N=C(\Cl)c1nc2ccccc2o1` (configuration not stated) [N-(3-(2,6-dimethylpiperidin-1-yl)-2-hydroxypropoxy)benzo[d]oxazole-2-carbimidoyl chloride], 32.4 µM. For `CC1CC(C)CN(CC(O)CO/N=C(\Cl)c2nc3ccccc3o2)C1` (configuration not stated) [N-(3-(3,5-dimethylpiperidin-1-yl)-2-hydroxypropoxy)benzo[d]oxazole-2-carbimidoyl chloride], the EC50 amounted to 17.4 µM.

On to `OC(CO/N=C(\Cl)c1nc2ccccc2o1)CN1CCCC(F)C1` (configuration not stated) [N-(3-(3-fluoropiperidin-1-yl)-2-hydroxypropoxy)benzo[d]oxazole-2-carbimidoyl chloride], for which the EC50 came to 52.6 µM. For the compound `CC(C)N(CCCF)CC(O)CO/N=C(\Cl)c1nc2ccccc2o1` (configuration not stated) [N-(3-((3-fluoropropyl)(isopropyl)amino)-2-hydroxypropoxy)benzo[d]oxazole-2-carbimidoyl chloride], the EC50 came out at 22.8 µM. `CC(C)N(CC(O)CO/N=C(\Cl)c1nc2ccccc2o1)CC1CC1` (configuration not stated) [N-(3-((cyclopropylmethyl)(isopropyl)amino)-2-hydroxypropoxy)benzo[d]oxazole-2-carbimidoyl chloride]: the 50% effective concentration (EC50) came to 12.4 µM. Take `CCCCN(CCCC)CC(O)CO/N=C(\Cl)c1nc2ccccc2o1` (configuration not stated) [N-(3-(dibutylamino)-2-hydroxypropoxy)benzo[d]oxazole-2-carbimidoyl chloride]: the EC50 was found to be 20.9 µM. As to `CCN(CC)CC(O)CO/N=C(\Cl)c1nc2ccccc2o1` (configuration not stated) [N-(3-(diethylamino)-2-hydroxypropoxy)benzo[d]oxazole-2-carbimidoyl chloride], the EC50 stood at 27.1 µM. For the compound `CC(C)N(CC(O)CO/N=C(\Cl)c1nc2ccccc2o1)C(C)C` (configuration not stated) [N-(3-(diisopropylamino)-2-hydroxypropoxy)benzo[d]oxazole-2-carbimidoyl chloride], the EC50 came out at 25.5 µM. Take `CCCN(CCC)CC(O)CO/N=C(\Cl)c1nc2ccccc2o1` (configuration not stated) [N-(3-(dipropylamino)-2-hydroxypropoxy)benzo[d]oxazole-2-carbimidoyl chloride]: the EC50 is 23.9 µM. In the case of `CCCN(CC)CC(O)CO/N=C(\Cl)c1nc2ccccc2o1` (configuration not stated) [N-(3-(ethyl(propyl)amino)-2-hydroxypropoxy)benzo[d]oxazole-2-carbimidoyl chloride] it was 23 µM; in that of `CC(C)N(CC(O)CO/N=C(\Cl)c1nc2ccccc2o1)C(C)(C)C` (configuration not stated) [N-(3-(tert-butyl(isopropyl)amino)-2-hydroxypropoxy)benzo[d]oxazole-2-carbimidoyl chloride], 16.6 µM.
